Consider nine compounds from ChEMBL document CHEMBL1165882, “Synthesis and modulation properties of imidazo[4,5-b]pyridin-7-one and indazole-4,7-dione derivatives towards the Cryptosporidium parvum CpABC3 transporter” (Eur J Med Chem, 2010).

SMILES strings stand for the structures.

In general, Ki refers to a measure of affinity in units of concentration, obtained from inhibition or displacement.

The first assay deals with Cryptosporidium parvum. Description: Binding affinity to Cryptosporidium parvum recombinant H6-NBD1 of ABC3 transporter expressed in Escherichia coli BL21(DE3) assessed as intrinsic fluorescence quenching at 100 uM relative to control.
Details: not given; call rule not given here
In short, it runs like this: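 His6-tagged NBD1 purified on Ni-NTA, dialyzed against 50 mM Tris pH 7.3/100 mM KCl/0.02% HECAMEG/20% glycerol. Protein 0.25–0.5 μM in 50 mM Tris pH 7.3, 100 mM KCl, 0.02% HECAMEG; compounds 100 μM from DMSO stocks (≤2.5% DMSO), 30 min at 20 ± 2 °C. Excitation 295 nm, emission 328 nm; % of dialysis-buffer/solvent control; triplicates, 3 separate experiments.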
Regarding `CCOC(=O)C(C)n1ccc(=O)c2c1ncn2Cc1ccccc1` (racemic), the Activity was determined as 69.3%.
Same read-out and setting: the same measure for `CC(C)(C)OC(=O)NCCCn1ccc(=O)c2c1ncn2Cc1ccccc1`: 96.1%.
The same measure, in the same setting: the same measure for `Nc1ncnc2c1ncn2[C@@H]1O[C@H](COP(=O)(O)OP(=O)(O)OP(=O)(O)O)[C@H]2OC3(O[C@H]21)C([N+](=O)[O-])=CC(=[N+]([O-])[O-])C=C3[N+](=O)[O-]` (some centres undefined) [TNP-ATP]: 33.1%.
In the case of `Cc1nc(Cn2ncc3c2C(=O)C=CC3=O)cs1`, the Activity was determined as 21.6%.
On the same count and under the same terms, as for `CCOC(=O)Cn1ccc(=O)c2c1ncn2Cc1ccccc1`, the figure is 85.5%.
The same measure, in the same setting: the same measure for `CC(=O)[C@H]1CC[C@H]2[C@@H]3CCC4=CC(=O)CC[C@]4(C)[C@H]3CC[C@]12C`: 71.7%; for `O=C1C=CC(=O)c2c1cnn2Cc1ccccc1`: 22.9%.
On the same count and under the same terms, the same measure for `CC(C)(C)OC(=O)NCCCCCCn1ccc(=O)c2c1ncn2Cc1ccccc1`: 60.8%; for `CCOC(=O)CCCn1ccc(=O)c2c1ncn2Cc1ccccc1`: 80.1%.

System in the next assay: not listed separately
In words: Inhibition of Cryptosporidium parvum recombinant H6-NBD1 of ABC3 transporter ATPase activity expressed in Escherichia coli BL21(DE3) after 10 mins.
Details: not given
In short, it runs like this:
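Purified His6-NBD1 (2.5 μM final) incubated 10 min at 37 °C in 50 mM Tris pH 7.3, 100 mM KCl, 4 mM MgCl2, 0.02% HECAMEG with serially diluted compounds at various ATP concentrations. Reaction products quantified in triplicate by reverse-phase HPLC, detection at 254 nm; inhibition type and Ki by non-linear regression.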
On to `CC(C)(C)OC(=O)NCCCCCCn1ccc(=O)c2c1ncn2Cc1ccccc1`, for which the Ki entry was “Not Active”.

Staying with this assay, now noted: read-out: Ki.
For the compound `CCOC(=O)C(C)n1ccc(=O)c2c1ncn2Cc1ccccc1` (racemic), the inhibitory constant (Ki) is 232 µM.
For the compound `CC(C)(C)OC(=O)NCCCn1ccc(=O)c2c1ncn2Cc1ccccc1`, the Ki was 539 µM.
Same read-out and setting: as for `Nc1ncnc2c1ncn2[C@@H]1O[C@H](COP(=O)(O)OP(=O)(O)OP(=O)(O)O)[C@H]2OC3(O[C@H]21)C([N+](=O)[O-])=CC(=[N+]([O-])[O-])C=C3[N+](=O)[O-]` (some centres undefined) [TNP-ATP], the figure is 36.6 µM; as for `Cc1nc(Cn2ncc3c2C(=O)C=CC3=O)cs1`, 116 µM.
